pIC50: −log10 of the molar value. Calls of active or inactive are those of the source. The rule behind the calls is not given here.

The species entered for assay [1] is Homo sapiens. Description: Increase in intracellular cAMP level in human granulocytes at 1 to 50 uM incubated for 1 min at 25 degC. Type of assay: functional, cell-based. The procedure, abridged: (§1)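 Human granulocytes were rested overnight after purification, pelleted at 200×g for 5 min, and resuspended at 1.5 × 10⁷/ml in HBSS with Ca and Mg. Cells were preincubated 5 min at 25 °C with the PDE inhibitor Ro-20-1724, then given analog alone for 1 min at 25 °C. Perchloric acid at 4 °C stopped the reaction, and supernatant was neutralized to pH 7.5 with K2CO3. cAMP was read by [³H]-cAMP competitive radioimmunoassay and reported relative to untreated cells.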
Background: Changes in cAMP serve as a functional read-out for many G protein-coupled receptors.

The species entered for assay [2] is Homo sapiens. Kind of assay: Inhibition of 1 uM ABA-induced Increase in intracellular cAMP level in human granulocytes at 50 uM incubated for 1 min at 25 degC. The assay is classed as functional, cell-based. The procedure, abridged:
(§2)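 Cells were rested overnight, then resuspended at 1.5 × 10⁷/ml in HBSS containing Ca and Mg. After a 5 min preincubation at 25 °C with Ro-20-1724 (PDE inhibitor), aliquots received ABA with or without analog for 1 min at 25 °C; untreated cells were the control. Cold perchloric acid ended the reaction; lysate was spun, neutralized with K2CO3 to pH 7.5, and cleared of KClO4. cAMP was measured by [³H]-cAMP radioimmunoassay and given as increase over control.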

The next assay deals with T1, LanC-like protein 2 (Homo sapiens, UniProt Q9NS86).
T1 sequence (Q9NS86 whole entry): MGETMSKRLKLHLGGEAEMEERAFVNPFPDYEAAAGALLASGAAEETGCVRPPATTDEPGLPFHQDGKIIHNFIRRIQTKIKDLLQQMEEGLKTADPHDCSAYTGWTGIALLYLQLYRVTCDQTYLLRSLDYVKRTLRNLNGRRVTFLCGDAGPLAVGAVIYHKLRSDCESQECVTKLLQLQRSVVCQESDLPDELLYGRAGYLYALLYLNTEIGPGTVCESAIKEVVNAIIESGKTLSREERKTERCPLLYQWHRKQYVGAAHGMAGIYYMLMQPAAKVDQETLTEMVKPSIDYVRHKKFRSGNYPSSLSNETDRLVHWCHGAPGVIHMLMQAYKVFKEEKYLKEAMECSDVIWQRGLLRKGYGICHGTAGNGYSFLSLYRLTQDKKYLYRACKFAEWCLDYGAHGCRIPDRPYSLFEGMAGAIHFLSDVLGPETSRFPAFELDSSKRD
Kind of assay: Inhibition of ABA binding to LANCL2 (unknown origin).

The nature of assay [3]: Inhibition of 1 uM ABA-induced Increase in intracellular cAMP level in human granulocytes incubated for 1 min at 25 degC. Type of assay: functional, cell-based. In short, it runs like this:
as §2

For assay [4], the species on record is Homo sapiens. Kind of assay: Increase in intracellular cAMP level in human granulocytes at 50 uM incubated for 1 min at 25 degC. Type of assay: functional, cell-based. In short, it runs like this: as §1
The species entered for assay [5] is Homo sapiens. Kind of assay: Increase in intracellular cAMP level in human granulocytes at 1 to 10 uM incubated for 1 min at 25 degC. Type of assay: functional, cell-based. The procedure, abridged: as §1
The species entered for assay [6] is Homo sapiens. Kind of assay: (§3) Increase in intracellular cAMP level in human granulocytes at 1 uM incubated for 1 min at 25 degC. Type of assay: functional. The procedure, abridged: as §1
The species named for assay [7] is Homo sapiens. Description: Potentiation of 1 uM ABA-induced Increase in intracellular cAMP level in human granulocytes at 50 uM incubated for 1 min at 25 degC. Type of assay: functional, cell-based. In short, it runs like this: as §2
The species named for assay [8] is Homo sapiens. Description: Inhibition of 1 uM ABA-induced Increase in intracellular cAMP level in human granulocytes at 1 to 10 uM incubated for 1 min at 25 degC. The assay is classed as functional, cell-based. In short, it runs like this: as §2
The nature of assay [9]: as §3. The assay is classed as functional. In short, it runs like this:
as §1

As for `COC(=O)/C=C(C)\C=C\c1c(C)cc(OC(C)=O)c(C)c1C`, the result in the assay listed under Homo sapiens [1] was inactive. Moreover, the inhibition entry in the assay filed under Homo sapiens [2] is “inactive”.

As for `CC(=C/C(=O)O)/C=C/C1(O)C(C)(C)CC(=O)C2OC21C` (racemic), the inhibition result in the assay listed under Homo sapiens [2] was “Active”. Besides, the pIC50 on LanC-like protein 2 was 8.18; in assay [3], 9.15.

Regarding `CC(=O)/C=C/C12OC1(C)CCCC2(C)C` (racemic), in the assay listed under Homo sapiens [2], the inhibition result was “inactive”. In addition, the result in the assay listed under Homo sapiens [4] was Active. Further, the outcome in the assay listed under Homo sapiens [5] was inactive.

Regarding `CC(=O)OC1C=C(C)C(O)(/C=C/C(C)=C\C(=O)O)C(C)(C)C1` (racemic), the outcome in the assay filed under Homo sapiens [1] was Active.

With `CC1=CC(=O)CC(C)(C)C1(O)/C=C/C(C)=C\C(=O)Nc1ccc(N)cc1` (racemic), the outcome in the assay listed under Homo sapiens [1] was inactive. In addition, in the assay listed under Homo sapiens [2], the inhibition result was “inactive”.

Consider `CC1=CC(=O)CC(C)(C)C1(O)/C=C/C(C)=C\C(=O)Nc1ccccc1` (racemic), for which the result in the assay listed under Homo sapiens [6] and in the assay filed under Homo sapiens [1] was Active.

Regarding `CC1=CC(=O)CC(C)(C)C1(O)/C=C/C(C)=C\C(=O)OC(C)(C)C` (racemic), the result in the assay filed under Homo sapiens [1] was Active. For the same molecule, the result in the assay filed under Homo sapiens [7] was inactive.

As to `CC1=CC(=O)CC(C)(C)C1(O)/C=C/C(C)=C\C(=O)OCC(=O)OC(C)(C)C` (racemic), the outcome in the assay filed under Homo sapiens [6] and in the assay filed under Homo sapiens [5] was Active.

As for `CC1=CC(=O)CC(C)(C)C1(O)/C=C/C(C)=C\C(=O)OCC(=O)OCC(=O)O` (racemic), in the assay listed under Homo sapiens [2], the inhibition entry is “Active”. The outcome in the assay listed under Homo sapiens [4] was inactive. The inhibition result in the assay filed under Homo sapiens [8] is “inactive”.

`CC1=CC(=O)CC(C)(C)C1(O)/C=C/C(C)=C\CO` (racemic): the result in the assay filed under Homo sapiens [1] was Active.

For `CC1=CC(=O)O/C1=C\C1(O)C(C)=CC(=O)CC1(C)C` (racemic), the outcome in the assay listed under Homo sapiens [1] was Active.

Turning to `CC1=CC(O)CC(C)(C)C1(O)/C=C/C(C)=C\C(=O)O` (racemic), the result in the assay filed under Homo sapiens [1] was Active.

For the molecule `CC1=CC(O)CC(C)(C)C1(O)/C=C/C(C)=C\C(=O)OCC(=O)OC(C)(C)C` (racemic), the result in the assay filed under Homo sapiens [1] was inactive. Further, the inhibition result in the assay filed under Homo sapiens [2] was “inactive”.

`CC1=CC(O)CC(C)(C)C1(O)/C=C/C(C)=C\CO` (racemic): the result in the assay filed under Homo sapiens [1] was Active.

On to `CCN(CC)C(=O)/C=C(C)\C=C\C1(O)C(C)=CC(=O)CC1(C)C` (racemic), for which the outcome in the assay listed under Homo sapiens [1] was Active.

In the case of `COC(=O)/C=C(C)\C=C\C1(O)C(C)=CC(=O)CC1(C)C` (racemic), the result in the assay filed under Homo sapiens [1] and in the assay filed under Homo sapiens [7] was Active.

`COC(=O)/C=C(C)\C=C\C1(O)C(C)=CC(O)CC1(C)C` (racemic): the outcome in the assay listed under Homo sapiens [1] was inactive. In addition, in the assay filed under Homo sapiens [2], the inhibition entry is “inactive”.

Regarding `COc1ccc(NC(=O)/C=C(C)\C=C\C2(O)C(C)=CC(=O)CC2(C)C)cc1` (racemic), the result in the assay filed under Homo sapiens [6] and in the assay filed under Homo sapiens [1] was Active.

`CC1=CC(=O)CC(C)(C)[C@@]1(O)/C=C/C(C)=C\C(=O)O` (racemic) [(+)-ABSCISIC ACID] returned an Activity in [9] of 35%.

For orientation: pIC50 means −log10 of the IC50, conventionally taken in molar units. Low values mean a large IC50, high ones a small IC50.

Source of the values: ChEMBL document CHEMBL3352196, “Synthesis, structural characterization and effect on human granulocyte intracellular cAMP levels of abscisic acid analogs” (Bioorg Med Chem, 2015).
